Screens from PubChem.
Rows were chosen to be rich in hits. Some 4.6% of all compounds tested hit in one or more screens of this group.
TAAR1 antag: antagonists of human TAAR1; Q96RJ0; CHO RD-HGA16 TAAR1, Fluo-8 calcium fluorescence, antagonist; inhibition, % at 3 µM; 360,000 tested, 1.5% active; AID 624466;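 active = inhibition above a per-plate cutoff, the mean inhibition of test compounds on that plate plus 3 SD, cut at about 49% in these data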
Target sequence (Q96RJ0 whole entry, looked up): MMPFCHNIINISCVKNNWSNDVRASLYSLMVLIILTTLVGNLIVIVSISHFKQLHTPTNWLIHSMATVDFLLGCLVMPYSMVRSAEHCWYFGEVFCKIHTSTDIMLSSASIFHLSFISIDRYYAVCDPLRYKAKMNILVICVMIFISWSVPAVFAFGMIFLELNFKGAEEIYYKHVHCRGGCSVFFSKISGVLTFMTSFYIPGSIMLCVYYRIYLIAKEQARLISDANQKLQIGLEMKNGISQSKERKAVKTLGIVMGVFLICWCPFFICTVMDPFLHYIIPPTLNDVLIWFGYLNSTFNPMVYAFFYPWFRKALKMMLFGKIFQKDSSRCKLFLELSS
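System: RD-HGA16 CHO cells with stable hTAAR1 and Gα16 | Probe or stimulus: EC80 β-phenethylamine stimulus | Dosing: 3 µM, single point | Times: Dye loading 75 min at 37 °C, then 30 min room temperature | Measured by: Fluo-8 calcium-sensitive fluorescence | Read-out basis: % inhibition of agonist calcium response | Replicates: n of 1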
CHO parental Ca: counter-screen for OX1R antagonists: effect in parental CHO cells; parental CHO-K1, ATP-induced calcium, Fluo-8 fluorescence; inhibition, % at 5.6 µM; 330,000 tested, 0.63% active; AID 463079;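 active = inhibition above that plate's mean sample inhibition plus 3 SD, cut at about 26% in these data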
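Test system: untransfected parental CHO cell line. Compound: one dose, 5.6 µM nominal. Detection: intracellular calcium via Fluo-8 no-wash fluorescent dye. Measure: % inhibition. Benchmarks: ATP-challenged DMSO wells low, unchallenged DMSO wells high.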
TAAR1 agonist: agonists of human TAAR1 | 360,000 tested, 0.99% active | AID 624467 | CHO RD-HGA16 TAAR1, Fluo-8 calcium fluorescence; vehicle wells 0%, saturating PEA agonist 100% | activation, % at 3 µM | Q96RJ0;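 active = activation above the mean activation of all test compounds in the run plus 3 SD, cut at about 38% in these data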
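System: CHO-derived RD-HGA16 cells with stable Gα16 and human TAAR1 / Times: 17-24 h plating, Fluo-8 75 min 37 °C, 30 min RT / Technique: calcium-sensitive Fluo-8 signal, excitation 470-495, emission 515-575 nm / Measure: % activation relative to PEA EC100 response / Benchmarks: DMSO and PEA EC100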
GPR7 antagonist: human neuropeptides B/W receptor 1 antagonism; P48145; GPR7-expressing cells, fluorescence antagonist assay; inhibition, % at 4.4 µM; 290,000 tested, 1.1% active; AID 1861; in the data active = inhibition above about 16%, passing the limit was not always enough;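 note: cells stimulated with the agonist NPW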
Target sequence (P48145 whole entry, looked up): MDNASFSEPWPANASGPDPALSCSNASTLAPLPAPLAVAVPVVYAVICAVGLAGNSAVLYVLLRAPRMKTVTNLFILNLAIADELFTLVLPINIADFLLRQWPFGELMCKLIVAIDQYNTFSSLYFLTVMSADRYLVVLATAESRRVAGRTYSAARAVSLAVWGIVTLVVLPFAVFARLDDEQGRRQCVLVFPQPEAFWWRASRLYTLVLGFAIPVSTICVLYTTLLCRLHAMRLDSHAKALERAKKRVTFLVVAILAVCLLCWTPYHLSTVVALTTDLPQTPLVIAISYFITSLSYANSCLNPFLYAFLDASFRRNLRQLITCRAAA
OX1R antag-1: blocks the human orexin 1 receptor | O43613 | OX1R-expressing cells, FRET antagonist read-out | inhibition, % at 6.6 µM | 330,000 tested, 1.8% active | AID 485270; in the data active = inhibition mostly above about 38%, no sharp cut-off; inactive = mostly below about 40%
OX1R antag-2: human HCRTR1 antagonism; inhibition, % at 5 µM; 330,000 tested, 0.43% active; AID 434989; O43613; CHO/OX1R cells, Fluo-8 calcium fluorescence, orexin A;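 active = inhibition above its plate's threshold, mean inhibition of all tested compounds on the plate plus 3 SD, cut at about 37% in these data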
GPR7 antag conf: human GPR7 antagonism, confirmation assay; shares compounds with GPR7 antagonist; GPR7-expressing cells, calcium fluorescence antagonist mode; inhibition, % at 4.4 µM; 2,400 tested, 52% active; AID 1952; in the data active = inhibition above about 24%;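 note: stimulated with the GPR7 agonist NPW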
MCHR1 antagonist: MCHR1 (human) antagonism in GPR7 counter-screen; shares compounds with GPR7 antagonist; MCHR1-expressing cells, fluorescence antagonist assay; inhibition, % at 4.4 µM; 2,400 tested, 62% active; AID 2148
nonsel antag count: nonselective antagonism, TAAR1 counter-screen; inhibition, % at 3 µM; counterscreen cell line, calcium fluorescence, antagonist mode; 2,400 tested, 77% active; shares compounds with TAAR1 antag;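 note: CHO-Ga16 host cells stimulated with ATP at an EC80 level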
TAAR1 antag conf: confirmation of human TAAR1 antagonists | 2,400 tested, 40% active | shares compounds with TAAR1 antag | TAAR1-expressing cells, fluorescence antagonist read-out | inhibition, % at 3 µM | AID 651785; in the data active = inhibition above about 49%;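 note: CHO-Ga16 host cells challenged with agonist PEA near its EC80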
Ga16 ag counter-1: nonselective Ga16 agonism, counter-screen | shares compounds with TAAR1 antag | Ga16-expressing cells, calcium fluorescence, agonist counterscreen | activation, % at 3 µM | 2,400 tested, 18% active | AID 651953; in the data active = activation above about 12%
TAAR1 ag count: activates human TAAR1 in antagonist counter-screen. 2,400 tested, 2% active. activation, % at 3 µM. hTAAR1 cell line, fluorescence activation, agonist mode. shares compounds with TAAR1 antag; in the data active = activation above about 37%;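 note: CHO cells stably expressing TAAR1 with calcium dye readout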
TAAR1 ag conf: human TAAR1 agonism, confirmed; shares compounds with TAAR1 agonist; CHO RD-HGA16 TAAR1, Fluo-8 calcium fluorescence; scaled: DMSO 0%, maximal phenethylamine 100%; activation, % at 3 µM; 2,400 tested, 82% active;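 active = activation above a cutoff set at the run's mean compound activation plus 3 SD, cut at about 39% in these data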
Ga16 ag counter-2: nonselective agonism, TAAR1 counter-screen; shares compounds with TAAR1 agonist; CHO-Ga16 parental, Fluo-8 calcium fluorescence; normalized to maximal ATP response, DMSO zero; activation, % at 3 µM; 2,400 tested, 50% active;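 active = activation above the run cutoff, the mean activation over all tested wells plus 3 SD, cut at about 12% in these data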
TAAR1 desens: TAAR1 response desensitization, agonist counter-screen; inhibition, % at 3 µM; CHO RD-HGA16 hTAAR1, Fluo-8 calcium, beta-PEA response inhibition; shares compounds with TAAR1 agonist; 2,400 tested, 46% active; AID 651951;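 active = inhibition above the run cutoff, the mean inhibition of all test compounds plus 3 SD, cut at about 49% in these data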;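 note: beta-PEA stimulus applied at its EC80; loss of beta-PEA calcium signal after compound pretreatment read as receptor desensitization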
Ga16 nonsel ant: nonselective Ga16 antagonism, counter-screen. shares compounds with TAAR1 agonist. CHO-Ga16 ATP-induced calcium, Fluo-8 fluorescence. inhibition, % at 3 µM. 2,400 tested, 39% active;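 active = inhibition above the plate's mean compound inhibition plus 3 SD, computed per plate, cut at about 22% in these data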
Numbers stand for hits; 0 = inactive; - = no result shown. Cut-off read from the data, not from the text of the source, unless noted: active = inhibition above about 22%; inactive = the rest.

SMILES	TAAR1 antag	CHO parental Ca	TAAR1 agonist	GPR7 antagonist	OX1R antag-1	OX1R antag-2	GPR7 antag conf	MCHR1 antagonist	TAAR1 ag conf	Ga16 ag counter-2	TAAR1 desens	Ga16 nonsel ant	others
Nc1c(C(=O)NCc2ccc3c(c2)OCO3)nnn1Cc1ccc(Br)cc1	0	0	65	24	0	0	27	0	102	46	76	38
COC(=O)C(NC(=O)c1ccccc1Cl)(Nc1ncc(S(=O)(=O)c2ccc([N+](=O)[O-])cc2)s1)C(F)(F)F (centres undefined)	0	0	88	34	0	0	56	43	57	27	0	29
Cc1cc(C(=O)N2CCC2(C)C(=O)NS(=O)(=O)c2ccc(Cl)cc2)nn1C (centres undefined)	0	-	0	-	-	-	-	-	-	-	-	-
Cc1ccc(NC(=O)OCCN(C)C(=O)Nc2ccc(C)cc2C)c(C)c1	0	-	0	-	-	-	-	-	-	-	-	-
COc1ccc(OC)c2c1C(=O)CC2C (centres undefined)	0	-	0	-	-	-	-	-	-	-	-	-
CC(C)NC(=O)N(C)C[C@@H]1OCc2cn(nn2)CCCC(=O)N([C@@H](C)CO)C[C@H]1C	0	-	0	-	-	-	-	-	-	-	-	-
Cc1cc(C(=O)NCC(=O)OCC(=O)N2CCCCCC2)ccc1[N+](=O)[O-]	0	0	0	0	0	0	-	-	-	-	-	-
CCCCCNCC(=O)Nc1cccc(C(=O)Nc2cccc(C(F)(F)F)c2)c1	50	0	72	25	0	0	50	81	76	46	56	46
CN1CCN(c2ccc(S(=O)(=O)N3CCCCC3)cc2NC(=O)Cc2ccc(Cl)cc2)CC1	0	0	57	25	0	0	50	54	0	28	0	22
COc1cccc(NC(=O)c2nnn(Cc3ccc(Br)cc3F)c2N)c1	53	0	59	24	0	0	53	53	76	32	59	36
O=C(NCCc1ccccc1)c1ccc(NC(=O)c2cccnc2)cc1	0	-	0	0	-	-	-	-	-	-	-	-
Cc1ccc(-n2c(SCC(N)=O)nnc2-c2ccc(S(=O)(=O)N3CCCCC3)cc2)c(C)c1	0	0	38	35	0	0	45	0	0	16	0	34
COc1ccc(CCN2CCC(CN3C(=S)NC[C@@H]3Cc3ccccc3)CC2)cc1OC	0	-	0	-	-	-	-	-	-	-	-	-
COc1ccc(CNCCC(c2ccccc2)c2ccc3c(c2)OCO3)cc1 (centres undefined)	0	0	60	41	0	0	46	64	58	30	62	37
COc1cc(/C=C2/SC(=NCc3ccccc3)N(Cc3ccccc3)C2=O)ccc1O	0	0	0	0	0	0	-	-	-	-	-	-
CCc1ccc(Cn2nnc(C(=O)Nc3ccc(OC)cc3OC)c2N)cc1	0	0	72	25	0	0	42	0	60	22	0	0
COC(=O)C(/C=N/OCc1ccc([N+](=O)[O-])cc1)NC(=O)c1cccc(Cl)c1 (centres undefined)	88	0	95	38	0	0	65	50	94	51	78	41
CSc1nc2nc(-c3cccs3)cc(C(F)(F)F)c2c(=O)[nH]1	0	0	0	0	0	0	-	-	-	-	-	-
COc1ccc(C2=NOC(Cn3nc(-c4ccccc4)cc3C(=O)O)C2)cc1 (centres undefined)	0	0	0	-	0	0	-	-	-	-	-	-
N#C/C(=C\c1c(Oc2ccccc2Cl)nc2ccccn2c1=O)C(=O)NC1CCS(=O)(=O)C1 (centres undefined)	0	0	0	0	0	0	-	-	-	-	-	-
Cc1cc(N2CCC(C)CC2)nc(NCc2ccccc2)n1	0	0	60	30	0	0	58	83	67	34	53	31
CCCCOc1ccc(Br)cc1/C(C)=N/NC1=NCCN1	0	0	58	24	0	0	36	60	66	0	0	0
NCc1ccc(OCCCN2CCC(C(O)(C3=CCCC3)c3ccccc3)CC2)cc1 (centres undefined)	0	-	0	-	-	-	-	-	-	-	-	-
COc1ccc(C(CC(=O)O)c2ccc3c(c2)OCO3)cc1 (centres undefined)	0	0	0	0	0	0	-	-	-	-	-	-
CCOC(=O)c1cc(-c2ccccc2)nc2c1c(C)nn2-c1ccccn1	53	0	0	46	0	0	28	34	-	-	-	-	nonsel antag count=22;TAAR1 antag conf=0;Ga16 ag counter-1=0;TAAR1 ag count=0
COc1ccc(NC(=O)CSCC(=O)Nc2nnc(C)s2)cc1	0	0	0	-	0	0	-	-	-	-	-	-
CC(C)Cc1ccc(C(C)C(=O)Nc2nccs2)cc1 (centres undefined)	74	43	105	63	0	49	78	78	103	50	81	50
CC1(C(=O)Nc2ccc3c(c2)OCCO3)CN(S(C)(=O)=O)CC(=O)N1Cc1cccs1 (centres undefined)	0	-	0	-	-	-	-	-	-	-	-	-
CC(=O)Nc1cccc(C(=O)/C=C/c2ccc(N(C)C)cc2)c1	58	82	127	29	0	100	60	62	81	96	71	75
Cc1cc(C)c(OCC(=O)Nc2ccccc2N2CCOCC2)c(C)c1	55	41	61	26	0	44	59	70	43	34	56	52
